# Results from ChEMBL document CHEMBL1142063, “Synthesis of omeprazole analogues and evaluation of these as potential inhibitors of the multidrug efflux pump NorA of Staphylococcus aureus” (2007).
# Legend:
# [1] = test system: Staphylococcus aureus; assay: Antibacterial activity against Staphylococcus aureus SA1199B overexpressing NorA at 30 ug by disk diffusion method; assay type: functional; conditions: read-out: IZ
# How it was run: (§1)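 Agar diffusion on Mueller-Hinton agar (adjusted to 20 μg/ml Ca²⁺ and 10 μg/ml Mg²⁺), used plain or with the efflux inhibitor incorporated at the stated concentration. Disks were 5 μg for the fluoroquinolones and 30 μg for chloramphenicol. Plates were incubated overnight at 37°C, and inhibition zone diameters were measured. Values are means of at least three independent experiments.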
# [2] = test system: Staphylococcus aureus; assay: Increase in 16 ug/ml Norfloxacin accumulation in Staphylococcus aureus SA1199B mutant overexpressing NorA measured per milligram of cell protein at 128 ug/ml after 20 mins; assay type: functional, organism-based
# How it was run: (§2)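 SA-1199B was grown to mid-exponential phase in MH broth (4–5 h, 37°C, shaken), then washed and resuspended in 50 mM sodium phosphate, pH 7.0. Cells got norfloxacin at one-quarter MIC, alone or with inhibitor at 128 μg/ml. At 5–20 min, cells were spun through silicone-paraffin oil into orthophosphoric acid. Norfloxacin was measured by HPLC fluorescence (ex 240/[…]) as ng/mg BCA protein. Means of triplicate experiments.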
# [3] = test system: Staphylococcus aureus; assay: Increase in 30 ug chloramphenicol antibacterial activity against Staphylococcus aureus SA1199B mutant overexpressing NorA at 16 ug/ml by disk diffusion method; assay type: functional; how it was run: as §1
# [4] = test system: Staphylococcus aureus; assay: Increase in 5 ug moxifloxacin antibacterial activity against Staphylococcus aureus SA1199B mutant overexpressing NorA at 128 ug/ml by disk diffusion method; assay type: functional; how it was run: as §1
# [5] = test system: Staphylococcus aureus; assay: Increase in 5 ug Norfloxacin antibacterial activity against Staphylococcus aureus SA1199B mutant overexpressing NorA at 32 ug/ml by disk diffusion method; assay type: functional; how it was run: as §1
# [6] = test system: Staphylococcus aureus; assay: Increase in 16 ug/ml Norfloxacin accumulation in Staphylococcus aureus SA1199B mutant overexpressing NorA measured per mg of cell protein at 128 ug/ml after 5 mins; assay type: functional, organism-based; how it was run: as §2
# [7] = test system: Staphylococcus aureus; assay: Increase in 5 ug sparfloxacin antibacterial activity against Staphylococcus aureus SA1199B mutant overexpressing NorA at 128 ug/ml by disk diffusion method; assay type: functional; how it was run: as §1
# [8] = test system: Staphylococcus aureus; assay: Increase in 2 ug/ml Norfloxacin antibacterial activity against wild type Staphylococcus aureus SA1199 at 128 ug/ml by checker board method; assay type: functional
# [9] = test system: Staphylococcus aureus; assay: Increase in 5 ug ofloxacin antibacterial activity against Staphylococcus aureus SA1199B mutant overexpressing NorA at 128 ug/ml by disk diffusion method; assay type: functional; how it was run: as §1
# [10] = test system: Staphylococcus aureus; assay: Increase in 30 ug chloramphenicol antibacterial activity against Staphylococcus aureus SA1199B mutant overexpressing NorA at 128 ug/ml by disk diffusion method; assay type: functional; how it was run: as §1
# [11] = test system: Staphylococcus aureus; assay: Increase in 5 ug sparfloxacin antibacterial activity against Staphylococcus aureus SA1199B mutant overexpressing NorA at 16 ug/ml by disk diffusion method; assay type: functional; how it was run: as §1
# [12] = test system: Staphylococcus aureus; assay: Increase in 30 ug chloramphenicol antibacterial activity against Staphylococcus aureus SA1199B mutant overexpressing NorA at 32 ug/ml by disk diffusion method; assay type: functional; how it was run: as §1
# [13] = test system: Staphylococcus aureus; assay: Increase in 5 ug levofloxacin antibacterial activity against Staphylococcus aureus SA1199B mutant overexpressing NorA at 32 ug/ml by disk diffusion method; assay type: functional; how it was run: as §1
# [14] = test system: Staphylococcus aureus; assay: Increase in 5 ug moxifloxacin antibacterial activity against Staphylococcus aureus SA1199B mutant overexpressing NorA at 32 ug/ml by disk diffusion method; assay type: functional; how it was run: as §1
# [15] = test system: Staphylococcus aureus; assay: Increase in 5 ug ofloxacin antibacterial activity against Staphylococcus aureus SA1199B mutant overexpressing NorA at 64 ug/ml by disk diffusion method; assay type: functional; how it was run: as §1
# [16] = test system: Staphylococcus aureus; assay: Increase in 64 ug/ml Norfloxacin antibacterial activity against Staphylococcus aureus SA1199B mutant overexpressing NorA at 128 ug/ml by checker board method; assay type: functional
# [17] = test system: Staphylococcus aureus; assay: Increase in 5 ug ofloxacin antibacterial activity against Staphylococcus aureus SA1199B mutant overexpressing NorA at 16 ug/ml by disk diffusion method; assay type: functional; how it was run: as §1
# [18] = test system: Staphylococcus aureus; assay: Increase in 5 ug ciprofloxacin antibacterial activity against Staphylococcus aureus SA1199B mutant overexpressing NorA at 128 ug/ml by disk diffusion method; assay type: functional; how it was run: as §1
# [19] = test system: Staphylococcus aureus; assay: Increase in 5 ug levofloxacin antibacterial activity against Staphylococcus aureus SA1199B mutant overexpressing NorA at 128 ug/ml by disk diffusion method; assay type: functional; how it was run: as §1
# [20] = test system: Staphylococcus aureus; assay: Increase in 5 ug levofloxacin antibacterial activity against Staphylococcus aureus SA1199B mutant overexpressing NorA at 16 ug/ml by disk diffusion method; assay type: functional; how it was run: as §1
# [21] = test system: Staphylococcus aureus; assay: Increase in 16 ug/ml Norfloxacin accumulation in wild type Staphylococcus aureus SA1199 at 128 ug/ml after 20 mins; assay type: functional
# How it was run: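 Mid-exponential SA-1199 cells were washed and resuspended in 50 mM sodium phosphate, pH 7.0. They were exposed at time zero to norfloxacin at one-quarter MIC, alone or with EPI at 128 μg/ml. At 5–20 min, cells were spun through silicone-paraffin oil into orthophosphoric acid. Lysate norfloxacin was measured by C18 HPLC with fluorescence detection (ex 240, em 280 nm) and normalized to BCA protein (ng/mg). Triplicate experiments, mean reported.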
# [22] = test system: Staphylococcus aureus; assay: Increase in 30 ug chloramphenicol antibacterial activity against Staphylococcus aureus SA1199B mutant overexpressing NorA at 64 ug/ml by disk diffusion method; assay type: functional; how it was run: as §1
# [23] = test system: Staphylococcus aureus; assay: Increase in 5 ug Norfloxacin antibacterial activity against Staphylococcus aureus SA1199B mutant overexpressing NorA at 64 ug/ml by disk diffusion method; assay type: functional; how it was run: as §1
# [24] = test system: Staphylococcus aureus; assay: Increase in 5 ug sparfloxacin antibacterial activity against Staphylococcus aureus SA1199B mutant overexpressing NorA at 32 ug/ml by disk diffusion method; assay type: functional; how it was run: as §1
# [25] = test system: Staphylococcus aureus; assay: Antibacterial activity against Staphylococcus aureus; assay type: functional
# How it was run: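 Tube broth dilution MIC against SA-1199 and NorA-overproducing SA-1199B in Mueller-Hinton broth with 20 μg/ml Ca²⁺ and 10 μg/ml Mg²⁺. Inoculum was a 4–5 h 37°C culture diluted 1/10 (≈10⁶ CFU/ml). Compound range was 512 to 1 μg/ml, dissolved in DMSO (final ≤4%).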
# [26] = test system: Staphylococcus aureus; assay: Increase in 5 ug Norfloxacin antibacterial activity against Staphylococcus aureus SA1199B mutant overexpressing NorA at 128 ug/ml by disk diffusion method; assay type: functional; how it was run: as §1
# [27] = test system: Staphylococcus aureus; assay: Increase in 5 ug moxifloxacin antibacterial activity against Staphylococcus aureus SA1199B mutant overexpressing NorA at 64 ug/ml by disk diffusion method; assay type: functional; how it was run: as §1
# [28] = test system: Staphylococcus aureus; assay: Increase in 5 ug moxifloxacin antibacterial activity against Staphylococcus aureus SA1199B mutant overexpressing NorA at 16 ug/ml by disk diffusion method; assay type: functional; how it was run: as §1
# [29] = test system: Staphylococcus aureus; assay: Increase in 16 ug/ml Norfloxacin accumulation in Staphylococcus aureus SA1199B mutant overexpressing NorA at 128 ug/ml after 20 mins; assay type: functional; how it was run: as §2
# [30] = test system: Staphylococcus aureus; assay: Increase in 5 ug sparfloxacin antibacterial activity against Staphylococcus aureus SA1199B mutant overexpressing NorA at 64 ug/ml by disk diffusion method; assay type: functional; how it was run: as §1
# [31] = test system: Staphylococcus aureus; assay: Increase in 5 ug ofloxacin antibacterial activity against Staphylococcus aureus SA1199B mutant overexpressing NorA at 32 ug/ml by disk diffusion method; assay type: functional; how it was run: as §1
# [32] = test system: Staphylococcus aureus; assay: Increase in 5 ug levofloxacin antibacterial activity against Staphylococcus aureus SA1199B mutant overexpressing NorA at 64 ug/ml by disk diffusion method; assay type: functional; how it was run: as §1
# [33] = test system: Staphylococcus aureus; assay: Increase in 5 ug ciprofloxacin antibacterial activity against Staphylococcus aureus SA1199B mutant overexpressing NorA at 64 ug/ml by disk diffusion method; assay type: functional; how it was run: as §1
# [34] = test system: Staphylococcus aureus; assay: Increase in 5 ug Norfloxacin antibacterial activity against Staphylococcus aureus SA1199B mutant overexpressing NorA at 16 ug/ml by disk diffusion method; assay type: functional; how it was run: as §1
# [35] = test system: Staphylococcus aureus; assay: Increase in 5 ug ciprofloxacin antibacterial activity against Staphylococcus aureus SA1199B mutant overexpressing NorA at 32 ug/ml by disk diffusion method; assay type: functional; how it was run: as §1
# [36] = test system: Staphylococcus aureus; assay: Increase in 5 ug ciprofloxacin antibacterial activity against Staphylococcus aureus SA1199B mutant overexpressing NorA at 16 ug/ml by disk diffusion method; assay type: functional; how it was run: as §1
# [37] = test system: Staphylococcus aureus; assay: Antibacterial activity against Staphylococcus aureus SA1199 at 5 ug by disk diffusion method; conditions: read-out: IZ
structure (smiles),measurement,setting,value
O=C(N[C@H](CO)[C@H](O)c1ccc([N+](=O)[O-])cc1)C(Cl)Cl [CHLORAMPHENICOL],zone of inhibition at 30 µg/disc,[1],24 mm
COC(=O)[C@H]1[C@H]2C[C@@H]3c4[nH]c5cc(OC)ccc5c4CCN3C[C@H]2C[C@@H](OC(=O)c2cc(OC)c(OC)c(OC)c2)[C@@H]1OC [RESERPINE],Drug uptake,[2],400 ng/mg
same,inhibition zone (IZ),[3],24 mm
same,inhibition zone (IZ),[4],28 mm
same,inhibition zone (IZ),[5],12 mm
same,Drug uptake,[6],270 ng/mg
same,inhibition zone (IZ),[7],28 mm
same,MIC,[8],1 µg/mL
same,inhibition zone (IZ),[9],21 mm
same,inhibition zone (IZ),[10],25 mm
same,inhibition zone (IZ),[11],27 mm
same,inhibition zone (IZ),[12],24 mm
same,inhibition zone (IZ),[13],24 mm
same,inhibition zone (IZ),[14],28 mm
same,inhibition zone (IZ),[15],20 mm
same,MIC,[16],8 µg/mL
same,inhibition zone (IZ),[17],19 mm
same,inhibition zone (IZ),[18],22 mm
same,inhibition zone (IZ),[19],24 mm
same,inhibition zone (IZ),[20],22 mm
same,Activity,[21],10%
same,inhibition zone (IZ),[22],25 mm
same,inhibition zone (IZ),[23],12 mm
same,inhibition zone (IZ),[24],27 mm
same,MIC,[25],> 512 µg/mL
same,inhibition zone (IZ),[26],13 mm
same,inhibition zone (IZ),[27],28 mm
same,inhibition zone (IZ),[28],28 mm
same,Activity,[29],40%
same,inhibition zone (IZ),[30],27 mm
same,inhibition zone (IZ),[31],19 mm
same,inhibition zone (IZ),[32],24 mm
same,inhibition zone (IZ),[33],20 mm
same,inhibition zone (IZ),[34],9 mm
same,inhibition zone (IZ),[35],18 mm
same,inhibition zone (IZ),[36],16 mm
C[C@@H]1CN(c2c(F)c(N)c3c(=O)c(C(=O)O)cn(C4CC4)c3c2F)C[C@H](C)N1 [SPARFLOXACIN],zone of inhibition at 5 µg/disc,[37],30 mm
